From ChEMBL document CHEMBL1156149, “Cyclic sulfones as novel P3-caps for hepatitis C virus NS3/4A (HCV NS3/4A) protease inhibitors: synthesis and evaluation of inhibitors with improved potency and pharmacokinetic profiles” (J Med Chem, 2010)

Tests used:
[1] = Inhibition of HCV NS3/4A protease; design: species or system Hepacivirus hominis
Hepatitis C virus = assay: Antiviral activity against Hepatitis C virus infected in human hepatoma cells assessed as inhibition of viral replication; assay type: functional, organism-based, Hepacivirus hominis
[2] = Ratio of plasma concentration in monkey at 3 mg/kg, po after 8 hrs to EC90 for Hepatitis C virus; assay type: ADME, organism-based; design: dose 3 mg/kg, route oral; conditions: in vivo
[3] = Plasma concentration in monkey at 3 mg/kg, po after 8 hrs; assay type: ADME, organism-based, Macaca mulatta; design: dose 3 mg/kg, route oral; conditions: rhesus monkey
[4] = AUC (0 to 24 hrs) in monkey at 3 mg/kg, po; assay type: ADME, organism-based, Macaca mulatta; design: time < 24 hr, dose 3 mg/kg, route oral; conditions: rhesus monkey, plasma
[5] = AUC (0 to 6 hrs) in rat at 10 mg/kg, po; assay type: ADME, organism-based; design: time < 6 hr, dose 10 mg/kg, route oral; conditions: plasma
In short: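 Rats dosed orally at 10 mg/kg in 0.4% methylcellulose in water, in a rapid rat protocol. Blood was withdrawn periodically and pooled, and plasma AUC was calculated over the stated interval.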

[6] = Bioavailability in monkey at 3 mg/kg; assay type: ADME, organism-based, Macaca mulatta; conditions: rhesus monkey, in vivo
[7] = AUC in rat at 10 mg/kg; assay type: ADME, organism-based; design: dose 10 mg/kg; conditions: plasma
In short: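 Rats were given compound orally at 10 mg/kg in 0.4% methylcellulose in water. Blood was sampled periodically and pooled (rapid rat protocol). Plasma exposure was reported as AUC(0-6h) in μM h.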

[8] = AUC in monkey at 3 mg/kg; assay type: ADME, organism-based, Macaca mulatta; design: dose 3 mg/kg; conditions: rhesus monkey, plasma
In short: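 Oral dosing of monkeys at 3 mpk, with compound suspended in 0.4% methylcellulose. Exposure was reported as plasma AUC(0-24h) in μM h. Plasma concentration at 8 h was also taken and expressed as a ratio to cellular EC90.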

Ki [1] [nM] | EC90 (Hepatitis C virus) [nM] | other results | Structure (SMILES)
4 | 40 |  | C=CCNC(=O)C(=O)[C@H](CCC1CC1)NC(=O)[C@@H]1[C@H]2[C@@H](CN1C(=O)[C@@H](NC(=O)NC1([C@H]3CCCCS3(=O)=O)CCCCC1)C(C)(C)C)C2(C)C
9 |  | EC90 (Hepatitis C virus; read-out: EC90): 200 nM | CC1(NC(=O)N[C@H](C(=O)N2C[C@@H]3[C@H]([C@H]2C(=O)NC(CC2CCC2)C(=O)C(N)=O)C3(C)C)C(C)(C)C)CCCCC1 (some centres undefined)
10 | 50 |  | CCCC[C@H](NC(=O)[C@@H]1[C@H]2[C@@H](CN1C(=O)[C@@H](NC(=O)NC1([C@H]3CCCCS3(=O)=O)CCCCC1)C(C)(C)C)C2(C)C)C(=O)C(=O)NC1CC1
12 | 60 |  | C=CCNC(=O)C(=O)[C@H](CCCC)NC(=O)[C@@H]1[C@H]2[C@@H](CN1C(=O)[C@@H](NC(=O)NC1([C@H]3CCCCS3(=O)=O)CCCCC1)C(C)(C)C)C2(C)C
12 | 40 |  | CCC[C@H](NC(=O)[C@@H]1[C@H]2[C@@H](CN1C(=O)[C@@H](NC(=O)NC1([C@H]3CCCCS3(=O)=O)CCCCC1)C(C)(C)C)C2(C)C)C(=O)C(=O)NC1CC1
4 | 40 |  | CC(C)(C)[C@H](NC(=O)NC1([C@H]2CCCS2(=O)=O)CCCCC1)C(=O)N1C[C@@H]2[C@H]([C@H]1C(=O)N[C@@H](CCC1CC1)C(=O)C(=O)NC1CC1)C2(C)C
8 | 100 |  | CCCC[C@H](NC(=O)[C@@H]1[C@H]2[C@@H](CN1C(=O)[C@@H](NC(=O)NC1([C@H]3CCCCS3(=O)=O)CCCCC1)C1(C)CCCCC1)C2(C)C)C(=O)C(=O)NC1CC1
7 | 50 |  | CCC[C@H](NC(=O)[C@@H]1[C@H]2[C@@H](CN1C(=O)[C@@H](NC(=O)NC1([C@H]3CCCCS3(=O)=O)CCCCC1)C1(C)CCCCC1)C2(C)C)C(=O)C(=O)NC1CC1
3 | 40 | Ratio [2]: 8; concentration at 8 h [3]: 303 nM; AUC(0-t) at 24 h [4]: 3.5 µM·h | CC1([C@H](NC(=O)NC2([C@H]3CCCS3(=O)=O)CCCCC2)C(=O)N2C[C@@H]3[C@H]([C@H]2C(=O)N[C@@H](CCC2CC2)C(=O)C(=O)NC2CC2)C3(C)C)CCCCC1
6 | 35 |  | C=CCNC(=O)C(=O)C(CCC)NC(=O)[C@@H]1[C@H]2[C@@H](CN1C(=O)[C@@H](NC(=O)NC1([C@H]3CCCS3(=O)=O)CCCCC1)C(C)(C)C)C2(C)C (mixture of isomers)
4 | 30 |  | CCCC[C@H](NC(=O)[C@@H]1C2C(CN1C(=O)[C@@H](NC(=O)NC1([C@@H]3CCCS3(=O)=O)CCCCC1)C(C)(C)C)C2(C)C)C(=O)C(=O)NC1CC1 (single isomer, unassigned)
10 | 60 |  | CCCC[C@H](NC(=O)[C@@H]1C2C(CN1C(=O)[C@@H](NC(=O)NC1([C@H]3CCS3(=O)=O)CCCCC1)C(C)(C)C)C2(C)C)C(=O)C(=O)NC1CC1 (single isomer, unassigned)
5 | 120 |  | CCCC[C@H](NC(=O)[C@@H]1C2C(CN1C(=O)[C@@H](NC(=O)NC1([C@@H]3CCS3(=O)=O)CCCCC1)C(C)(C)C)C2(C)C)C(=O)C(=O)NC1CC1 (single isomer, unassigned)
11 | 60 |  | CCCC[C@H](NC(=O)[C@@H]1C2C(CN1C(=O)[C@@H](NC(=O)NC1([C@@H]3CCCCS3(=O)=O)CCCCC1)C(C)(C)C)C2(C)C)C(=O)C(=O)NC1CC1 (single isomer, unassigned)
3 | 30 |  | C=CCNC(=O)C(=O)[C@H](CCC)NC(=O)[C@@H]1C2C(CN1C(=O)[C@@H](NC(=O)NC1([C@H]3CCCCS3(=O)=O)CCCCC1)C(C)(C)C)C2(C)C (single isomer, unassigned)
3 | 30 | AUC(0-t) at 24 h [4]: 2.2 µM·h | C=CCNC(=O)C(=O)[C@H](CCCC)NC(=O)[C@@H]1C2C(CN1C(=O)[C@@H](NC(=O)NC1([C@H]3CCCS3(=O)=O)CCCCC1)C(C)(C)C)C2(C)C (single isomer, unassigned)
4 | 35 |  | C=CCNC(=O)C(=O)[C@H](CCC1CC1)NC(=O)[C@@H]1C2C(CN1C(=O)[C@@H](NC(=O)NC1([C@H]3CCCS3(=O)=O)CCCCC1)C(C)(C)C)C2(C)C (single isomer, unassigned)
6 | 40 |  | CC1(C)C2CN(C(=O)[C@@H](NC(=O)NC3([C@H]4CCCCS4(=O)=O)CCCCC3)C(C)(C)C)[C@H](C(=O)N[C@@H](CCC3CC3)C(=O)C(=O)NC3CC3)C21 (single isomer, unassigned)
4 | 20 |  | CCC[C@H](NC(=O)[C@@H]1C2C(CN1C(=O)[C@@H](NC(=O)NC1([C@H]3CCCS3(=O)=O)CCCCC1)C(C)(C)C)C2(C)C)C(=O)C(=O)NC1CC1 (single isomer, unassigned)
3 | 20 | Ratio [2]: 37; concentration at 8 h [3]: 742 nM; AUC(0-t) at 24 h [4]: 9 µM·h | CCCC[C@H](NC(=O)[C@@H]1C2C(CN1C(=O)[C@@H](NC(=O)NC1([C@H]3CCCS3(=O)=O)CCCCC1)C1(C)CCCCC1)C2(C)C)C(=O)C(=O)NC1CC1 (single isomer, unassigned)
2 | 20 | Ratio [2]: 47; concentration at 8 h [3]: 934 nM; AUC(0-t) at 24 h [4]: 20.8 µM·h | CCC[C@H](NC(=O)[C@@H]1C2C(CN1C(=O)[C@@H](NC(=O)NC1([C@H]3CCCS3(=O)=O)CCCCC1)C1(C)CCCCC1)C2(C)C)C(=O)C(=O)NC1CC1 (single isomer, unassigned)
4 | 20 | Ratio [2]: 0.5; concentration at 8 h [3]: 10 nM; AUC(0-t) at 24 h [4]: 0.4 µM·h; AUC(0-t) at 6 h [5]: 0.9 µM·h | CCCC[C@H](NC(=O)[C@@H]1C2C(CN1C(=O)[C@@H](NC(=O)NC1([C@H]3CCCS3(=O)=O)CCCCC1)C(C)(C)C)C2(C)C)C(=O)C(=O)NC1CC1 (single isomer, unassigned)
14 |  | bioavailability [6]: 4%; AUC [7]: 1.52 µM·h; AUC [8]: 0.12 µM·h; AUC(0-t) at 24 h [4]: 0.12 µM·h; EC90 (Hepatitis C virus; read-out: EC90): 350 nM | CC(C)(C)NC(=O)N[C@H](C(=O)N1C[C@H]2[C@@H]([C@H]1C(=O)NC(CC1CCC1)C(=O)C(N)=O)C2(C)C)C(C)(C)C (some centres undefined) [BOCEPREVIR]
